From ChEMBL document CHEMBL4765454, “Betulinic acid derived amides are highly cytotoxic, apoptotic and selective” (Eur J Med Chem, 2020)
The source made the active and inactive calls. No cut-off for these calls is given here.

Assays:
A-375 [1] = assay: Cytotoxicity against human A-375 cells assessed as reduction in cell viability incubated for 72 hrs by SRB assay; format: functional, cell-based; settings: Homo sapiens, A-375, 72 h; read-out: EC50
HT-29 = assay: Cytotoxicity against human HT-29 cells assessed as reduction in cell viability incubated for 72 hrs by SRB assay; format: functional, cell-based; settings: Homo sapiens, HT-29, 72 h; read-out: EC50
MCF7 = assay: Cytotoxicity against human MCF7 cells assessed as reduction in cell viability incubated for 72 hrs by SRB assay; format: functional, cell-based; settings: Homo sapiens, MCF7, 72 h; read-out: EC50
A2780 = assay: Cytotoxicity against human A2780 cells assessed as reduction in cell viability incubated for 72 hrs by SRB assay; format: functional, cell-based; settings: Homo sapiens, A2780, 72 h; read-out: EC50
FaDu = assay: Cytotoxicity against human FaDu cells assessed as reduction in cell viability incubated for 72 hrs by SRB assay; format: functional, cell-based; settings: Homo sapiens, FaDu, 72 h; read-out: EC50
NIH3T3 = assay: Cytotoxicity against mouse NIH3T3 cells assessed as reduction in cell viability incubated for 72 hrs by SRB assay; format: cell-based; settings: Mus musculus, NIH3T3, 72 h; read-out: EC50
[2] = Selectivity ratio of EC50 for mouse NIH3T3 cells to EC50 for human HT-29 cells; format: toxicity; settings: NIH3T3 cells versus HT-29 cells, read-out: Ratio EC50
[3] = Selectivity ratio of EC50 for mouse NIH3T3 cells to EC50 for human MCF7 cells; format: toxicity; settings: NIH3T3 cells versus MCF7 cells, read-out: Ratio EC50
[4] = Selectivity ratio of EC50 for mouse NIH3T3 cells to EC50 for human A2780 cells; format: toxicity; settings: NIH3T3 cells versus A2780 cells, read-out: Ratio EC50
[5] = Selectivity ratio of EC50 for mouse NIH3T3 cells to EC50 for human FaDu cells
A-375 [6] = assay: Induction of apoptosis in human A375 cells assessed as necrotic cells at 3 uM measured after 24 hrs by Annexin V-FITC/propidium iodide staining based flow cytometry (reference value: 0.331%); format: functional
A-375 [7] = assay: Induction of apoptosis in human A375 cells assessed as late apoptotic cells at 3 uM measured after 24 hrs by Annexin V-FITC/propidium iodide staining based flow cytometry (reference value: 7.352%); format: functional
A-375 [8] = assay: Induction of apoptosis in human A375 cells assessed as viable cells at 3 uM measured after 24 hrs by Annexin V-FITC/propidium iodide staining based flow cytometry (reference value: 90.123%); format: functional; settings: read-out: Activity
A-375 [9] = assay: Induction of apoptosis in human A375 cells assessed as early apoptotic cells at 3 uM measured after 24 hrs by Annexin V-FITC/propidium iodide staining based flow cytometry (reference value: 2.194%); format: functional
A-375 [10] = assay: Induction of apoptosis in human A375 cells assessed as necrotic cells at 3 uM measured after 48 hrs by Annexin V-FITC/propidium iodide staining based flow cytometry (reference value: 0.547%); format: functional
A-375 [11] = assay: Induction of apoptosis in human A375 cells assessed as late apoptotic cells at 3 uM measured after 48 hrs by Annexin V-FITC/propidium iodide staining based flow cytometry (reference value: 5.108%); format: functional
A-375 [12] = assay: Induction of apoptosis in human A375 cells assessed as viable cells at 3 uM measured after 48 hrs by Annexin V-FITC/propidium iodide staining based flow cytometry (reference value: 92.723%); format: functional; settings: read-out: Activity
A-375 [13] = assay: Induction of apoptosis in human A375 cells assessed as early apoptotic cells at 3 uM measured after 48 hrs by Annexin V-FITC/propidium iodide staining based flow cytometry (reference value: 1.622%); format: functional
A-375 [14] = assay: Induction of apoptosis in human A375 cells at 3 uM measured after 24 hrs by microscopic analysis; format: functional, cell-based
How it was run: (§1)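 A375 cells treated at 3.0, 4.8 or 6.2 µM and inspected by light microscopy after 24 h or 48 h. Cell number and morphology were scored for apoptotic features: shrinkage, strangulation and blebbing.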

A-375 [15] = assay: Induction of apoptosis in human A375 cells assessed as cell shrinkage at 3 uM measured after 48 hrs by microscopic analysis; format: functional, cell-based; how it was run: as §1
A-375 [16] = assay: Induction of apoptosis in human A375 cells assessed as strangulation at 3 uM measured after 48 hrs by microscopic analysis; format: functional, cell-based; how it was run: as §1
A-375 [17] = assay: Induction of apoptosis in human A375 cells assessed as blebbing at 3 uM measured after 48 hrs by microscopic analysis; format: functional, cell-based; how it was run: as §1
A-375 [18] = assay: Cell cycle arrest in human A375 cells assessed as accumulation at subG1 phase measured after 24 hrs by propidium iodide staining based flow cytometry (reference value: 0.46%); format: functional
A-375 [19] = assay: Cell cycle arrest in human A375 cells assessed as accumulation at G1 phase measured after 24 hrs by propidium iodide staining based flow cytometry (reference value: 44.59%); format: functional
A-375 [20] = assay: Cell cycle arrest in human A375 cells assessed as accumulation at S phase measured after 24 hrs by propidium iodide staining based flow cytometry (reference value: 47.46%); format: functional
A-375 [21] = assay: Cell cycle arrest in human A375 cells assessed as accumulation at G2/M phase measured after 24 hrs by propidium iodide staining based flow cytometry (reference value: 7.48%); format: functional
A-375 [22] = assay: Cell cycle arrest in human A375 cells assessed as accumulation at subG1 phase measured after 48 hrs by propidium iodide staining based flow cytometry (reference value: 0.57%); format: functional
A-375 [23] = assay: Cell cycle arrest in human A375 cells assessed as accumulation at G1 phase measured after 48 hrs by propidium iodide staining based flow cytometry (reference value: 57.3%); format: functional
A-375 [24] = assay: Cell cycle arrest in human A375 cells assessed as accumulation at S phase measured after 48 hrs by propidium iodide staining based flow cytometry (reference value: 31.3%); format: functional
A-375 [25] = assay: Cell cycle arrest in human A375 cells assessed as accumulation at G2/M phase measured after 48 hrs by propidium iodide staining based flow cytometry (reference value: 10.83%); format: functional

## C=C(C)[C@@H]1CC[C@]2(C(=O)Nc3cncc4ccccc34)CC[C@]3(C)[C@H](CC[C@@H]4[C@@]5(C)CC[C@H](OC(C)=O)C(C)(C)[C@@H]5CC[C@]43C)[C@@H]12
A-375 [1]
  EC50: 1480 nM
HT-29
  EC50: > 30 µM
MCF7
  EC50: 4.65 µM
A2780
  EC50: 2160 nM
FaDu
  EC50: 2260 nM
NIH3T3
  EC50: > 135 µM
[2]
  selectivity ratio: 4.5
[3]
  selectivity ratio: 29
[4]
  selectivity ratio: 62.5
[5]
  Ratio EC50: 59.7
A-375 [6]
  Activity: 0.351%
A-375 [7]
  Activity: 9.649%
A-375 [8]
  viability at 3 µM: 83.5%
A-375 [9]
  Activity: 8.551%
A-375 [10]
  Activity: 1.115%
A-375 [11]
  Activity: 21.382%
A-375 [12]
  viability at 3 µM: 33.2%
A-375 [13]
  Activity: 44.309%
A-375 [14]
  Activity: Active
A-375 [15]
  Activity: Active
A-375 [16]
  Activity: Active
A-375 [17]
  Activity: Active
A-375 [18]
  Activity: 2.38%
A-375 [19]
  Activity: 61.06%
A-375 [20]
  Activity: 36.56%
A-375 [21]
  Activity: 0%
A-375 [22]
  Activity: 23.32%
A-375 [23]
  Activity: 41.85%
A-375 [24]
  Activity: 34.84%
A-375 [25]
  Activity: 0%
